Laboratory results taken from ChEMBL document CHEMBL4261484, “Design, synthesis and anticonvulsant-analgesic activity of new N-[(phenoxy)alkyl]- and N-[(phenoxy)ethoxyethyl]aminoalkanols” (Medchemcomm, 2017).
Calls of active or inactive are those of the source.

Key:
[1] = tested on: Mus musculus; assay: Anticonvulsant activity in mouse assessed as current strength required to induce tonic hind-limb extension in 50% of the animals at 10 mg/kg, ip by maximal electroshock seizure threshold test (reference value: 6.05 to 8.13 mA); format: functional
[2] = tested on: Mus musculus; assay: Anticonvulsant activity in mouse assessed as increase in electroconvulsive threshold at 10 mg/kg, ip by maximal electroshock seizure threshold test relative to control; format: functional
[3] = Neurotoxicity in ip dosed mouse assessed as motor impairment measured after 15 mins by rotarod test; conditions: in vivo
[4] = tested on: Mus musculus; assay: Anticonvulsant activity in mouse assessed as current strength required to induce tonic hind-limb extension in 50% of the animals at 2.5 mg/kg, ip by maximal electroshock seizure threshold test (reference value: 6.05 to 8.13 mA); format: functional
[5] = Protection index, ratio of TD50 for neurotoxicity in ip dosed mouse by rotarod test to ED50 for anticonvulsant activity in mouse by maximal electroshock seizure test; format: toxicity, organism-based; conditions: in vivo, read-out: Ratio TD50/ED50
[6] = tested on: Mus musculus; assay: Anticonvulsant activity in mouse assessed as increase in electroconvulsive threshold at 2.5 mg/kg, ip by maximal electroshock seizure threshold test relative to control; format: functional
[7] = Neurotoxicity in ip dosed mouse assessed as motor impairment measured for one min by rotarod test; format: toxicity, organism-based; conditions: in vivo
Summary of the method: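 Mice trained on an accelerating rotarod, then tested at least 24 h later after ip pretreatment, on a rod turning at 10 rpm. Neurotoxicity was scored as failure to stay on the rod for one minute. Read-out is mice impaired over mice tested.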

[8] = tested on: Mus musculus; assay: Toxicity in mouse at 20 mg/kg, ip measured during maximal electroshock seizure test; format: organism-based; conditions: in vivo
[9] = tested on: Mus musculus; assay: Neurotoxicity in mouse assessed as motor impairment by measuring loss of coordination at 24 mg/kg, ip measured for 60 secs by chimney test relative to control; format: toxicity, organism-based; conditions: in vivo, 1 min
Summary of the method: (§1)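 Mice dosed ip; trained, selected animals placed in a horizontal tube 25 cm long and 2.5 cm in diameter, then tube reversed so mice must climb out backward. Read-outs: escape time (s) ± SEM and % animals losing coordination versus control. Unpaired t test.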

[10] = tested on: Mus musculus; assay: Toxicity in mouse at 30 mg/kg, ip measured during maximal electroshock seizure test; format: organism-based; conditions: in vivo
[11] = tested on: Mus musculus; assay: Toxicity in mouse assessed as effect on spontaneous activity at 24 mg/kg, ip measured for 30 mins by photoresistor actometer relative to control; format: organism-based; conditions: in vivo, 0.5 h
Summary of the method: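 Mice dosed ip; locomotor activity by photoresistor actometers counting light-beam interruptions. Each mouse was habituated 30 min in a cage, then crossings were counted over a 30 min session. Data are mean ± SEM and % change vs control; unpaired t test.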

[12] = tested on: Mus musculus; assay: Neurotoxicity in mouse assessed as motor impairment by measuring time of escaping from chimney at 24 mg/kg, ip measured for 60 secs (reference value: 8.87 +/- 1.79 secs); format: toxicity, organism-based; conditions: in vivo, 1 min; summary of the method: as §1
[13] = tested on: Mus musculus; assay: Anticonvulsant activity in mouse assessed as protection against subcutaneous pentylenetetrazole-induced seizures at 100 mg/kg, ip measured for 30 mins post pentylenetetrazole challenge at 0.5 hrs after compound dosing relative to control; format: functional
[14] = tested on: Mus musculus; assay: Anticonvulsant activity in ip dosed mouse assessed as protection against maximal electroshock-induced seizures; format: functional
Summary of the method: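 Mice were dosed ip. Maximal seizures were induced by auricular electrodes (25 mA, 500 V, 50 Hz, 0.2 s). Absence of hind-limb tonic extension counted as protection. […] Motor impairment was scored on a 10 rpm rotarod, giving TD50 the same way.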

[15] = tested on: Mus musculus; assay: Anticonvulsant activity in mouse assessed as protection against maximal electroshock-induced seizures at 100 mg/kg, ip; format: functional, organism-based
Summary of the method: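 Mice dosed ip; maximal seizures induced by auricular electroshock (25 mA, 500 V, 50 Hz, 0.2 s). Endpoint: hind-limb tonic extension; animals without it scored protected. Read-out is number protected over number tested.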

[16] = tested on: Mus musculus; assay: Toxicity in mouse at 25 mg/kg, ip measured during maximal electroshock seizure test; format: organism-based; conditions: in vivo
[17] = tested on: Mus musculus; assay: Analgesic activity in mouse assessed as decrease in time of paw licking during phase 2 at 24 mg/kg, ip measured for 15 to 30 mins by formalin test relative to control; format: functional; parameters: scale not given: the % may be the effect or the level left
Summary of the method: (§2)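 Formalin test in mice: 20 μL of 5% formalin injected intraplantarly into the right hind paw. Each mouse was observed alone in a glass beaker for 30 min. Time (s) spent licking or biting the injected paw was recorded at 0–5 min (acute phase) and 15–30 min (inflammatory phase).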

[18] = tested on: Mus musculus; assay: Anticonvulsant activity in mouse assessed as protection against subcutaneous pentylenetetrazole-induced seizures by measuring latency time of tonic seizures at 100 mg/kg, ip measured for 30 mins post pentylenetetrazole challenge at 0.5 hrs after compound dosing (reference value: 562.8 to 614.9 secs); format: functional
[19] = tested on: Mus musculus; assay: Analgesic activity in mouse assessed as decrease in time of paw licking during phase 1 at 24 mg/kg, ip measured for 5 mins by formalin test relative to control; format: functional; parameters: scale not given: the % may be the effect or the level left; summary of the method: as §2
[20] = tested on: Mus musculus; assay: Toxicity in mouse at 100 mg/kg, ip measured during maximal electroshock seizure test; format: organism-based; conditions: in vivo

Question: With COC[C@@H](NC(C)=O)C(=O)NCc1ccccc1 [LACOSAMIDE] as the molecule, how does the Activity [1] read?
Answer: >25 mA

Question: What about the Activity [2] of the same molecule?
Answer: >413.22%

Question: And the TD50 at 0.25 h [3]?
Answer: 42.5 mg/kg

Question: Which results are given for O=C1NC(=O)C(c2ccccc2)(c2ccccc2)N1 [PHENYTOIN]?
Answer: Activity [4]: 7.46 mA; selectivity ratio [5]: 10.3; Activity [6]: 23.31%; TD50 at 1 min [7]: 68.7 mg/kg

Question: With Cc1cccc(Cl)c1OCCOCCNCC(O)c1ccccc1 (racemic) as the molecule, how does the Activity [8] read?
Answer: Non-Toxic

Question: What about the Activity [9] of the same molecule?
Answer: 0%

Question: What about the Activity [10] of the same molecule?
Answer: Non-Toxic

Question: And the Activity [11]?
Answer: 44.39%

Question: And the Time [12]?
Answer: 3.5 s

Question: And the Activity [1]?
Answer: 11.09 mA

Question: And the Activity [13]?
Answer: inactive

Question: What about the ED50 [14] of the same molecule?
Answer: 23.9 mg/kg

Question: And the Activity [15]?
Answer: Active

Question: What about the Activity [2] of the same molecule?
Answer: 56.64%

Question: And the selectivity ratio [5]?
Answer: 4.3

Question: What about the Activity [16] of the same molecule?
Answer: Non-Toxic

Question: What about the Activity [17] of the same molecule?
Answer: 8.8%

Question: And the Time [18]?
Answer: 219.6 s

Question: What about the Activity [19] of the same molecule?
Answer: 8.57%

Question: And the Activity [20]?
Answer: Non-Toxic
